Experimental data taken from ChEMBL document CHEMBL1134661, “N-Benzylpolyamines as vectors of boron and fluorine for cancer therapy and imaging: synthesis and biological evaluation” (J Med Chem, 2001).
Where “and” joins values, the source holds several entries; their conditions need not be identical. Identical values can stand only once.

Tests used:
[1] = Compound was tested for accumulation of (50 uM) boronated polyamines in murine B16 melanoma cells; format: functional
Outline: (§1)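 Rat C6, human U251 glioblastoma or murine B16 melanoma cells exposed 24 h to 50 µM boron-containing derivative, either directly or after 24 h preincubation with 5 mM DFMO; washed cells sonicated in 0.2 N perchloric acid, derivative quantified by ion-pair reversed-phase HPLC with o-phthalaldehyde fluorescence detection, normalized to protein; mean ± SD.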

3LL cell line [2] = test: accumulation of compound in 3LL cells was measured without DFMO by HPLC at 50 uM dose; format: functional, Mus musculus
Outline: (§2)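 3LL cells exposed 24 h to derivative, BSH or BPA, with or without prior 24 h incubation with 5 mM DFMO; intracellular drug measured by ion-pair reversed-phase HPLC with o-phthalaldehyde fluorescence, or cellular boron by ICP-AES, per mg protein; mean ± SD; Student's t-test, p < 0.01.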

[3] = Compound was tested for accumulation of (50 uM) boronated polyamines in rat C6 glioblastoma cells; format: functional; outline: as §1
Nucleic Acid [4] = test: (§3) DNA binding affinity (conc to decrease the fluorescence of the ethidium bromide-DNA complex by 50%); format: nucleic-acid assay
CHO-MG [5] = test: Compound was tested for accumulation in CHO-MG cells by HPLC at 250 uM dose; format: functional, Cricetulus griseus
Outline: (§4)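 CHO or polyamine-transport-deficient CHO-MG cells (proline 2 µg/mL added for CHO-MG), RPMI 1640 with 10% FCS, 37 °C, 5% CO2; seeded at 5 × 10⁴ cells/mL, derivative added 24 h later for 24 h; trypsin/EDTA harvest, three PBS washes, sonication in 0.2 N perchloric acid; derivative measured by ion-pair reversed-phase HPLC with o-phthalaldehyde/N-acetylcysteine fluorescence; per mg protein (Folin); mean ± SD.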

CHO [6] = test: Compound was tested for accumulation in CHO cells by HPLC at 250 uM dose; format: functional, Cricetulus griseus; outline: as §4
3LL cell line [7] = test: Effect on the growth of 3LL cells was evaluated using an MTT assay at 72 hour incubation; format: functional, cell-based; conditions: Mus musculus
3LL cell line [8] = test: spermidine levels in 3LL cells after the treatment of 50 uM of Compound; format: functional, cell-based; conditions: Mus musculus
Outline: (§5)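 3LL cells incubated 24 h with derivative, some after 24 h pretreatment with 5 mM DFMO; perchloric acid extracts analyzed for putrescine, spermidine and spermine by ion-pair reversed-phase HPLC with o-phthalaldehyde post-column fluorescence, normalized to protein (Folin); mean ± SD.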

U-251 [9] = test: Compound was tested for accumulation of (50 uM) boronated polyamines in human U251 glioblastoma cells; format: functional; outline: as §1
3LL cell line [10] = test: accumulation of compound in 3LL cells was measured with DFMO by ICP-AES at 50 uM dose; format: functional, Mus musculus; outline: as §2
3LL cell line [11] = test: accumulation of compound in 3LL cells was measured with DFMO by HPLC at 250 uM dose; format: functional, Mus musculus; outline: as §2
3LL cell line [12] = test: Effect on the growth of 3LL cells by DFMO pretreatment at 48 hr incubation; format: functional, cell-based; conditions: Mus musculus
Outline: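 3LL cells given 5 mM DFMO 24 h after seeding for a 24 h preincubation, then 48 h with spermidine or derivative; MTT readout; growth expressed relative to cells treated with DFMO only; mean ± SEM.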

3LL cell line [13] = test: Effect on the growth of 3LL cells was evaluated using an MTT assay at 48 hour incubation; format: functional, cell-based; conditions: Mus musculus
3LL cell line [14] = test: accumulation of compound in 3LL cells was measured without DFMO by HPLC at 250 uM dose; format: functional, Mus musculus; outline: as §2
3LL cell line [15] = test: spermine levels in 3LL cells after the treatment of 50 uM of Compound; format: functional, cell-based; conditions: Mus musculus; outline: as §5
3LL cell line [16] = test: accumulation of compound in 3LL cells was measured with DFMO by HPLC at 50 uM dose; format: functional, Mus musculus; outline: as §2
3LL cell line [17] = test: accumulation of compound in 3LL cells was measured without DFMO by ICP-AES at 50 uM dose; format: functional, Mus musculus; outline: as §2
CHO-MG [18] = test: Compound was tested for accumulation in CHO-MG cells by HPLC at 50 uM dose; format: functional, Cricetulus griseus; outline: as §4
CHO [19] = test: Compound was tested for accumulation in CHO cells by HPLC at 50 uM dose; format: functional, Cricetulus griseus; outline: as §4
Nucleic Acid [20] = test: as §3; format: nucleic-acid assay, Bos taurus
3LL cell line [21] = test: accumulation of compound in 3LL cells was measured without DFMO by HPLC at 1 uM dose; format: functional, Mus musculus; outline: as §2
3LL cell line [22] = test: accumulation of compound in 3LL cells was measured without DFMO by HPLC at 10 uM dose; format: functional, Mus musculus; outline: as §2
3LL cell line [23] = test: accumulation of compound in 3LL cells was measured with DFMO by HPLC at 1 uM dose; format: functional, Mus musculus; outline: as §2
3LL cell line [24] = test: spermine levels in 3LL cells after the treatment of 1 uM of Compound; format: functional, cell-based; conditions: Mus musculus; outline: as §5
CHO [25] = test: Compound was tested for accumulation in CHO cells by HPLC at 10 uM dose; format: functional, Cricetulus griseus; outline: as §4
3LL cell line [26] = test: spermine levels in 3LL cells after the treatment of 10 uM of Compound; format: functional, cell-based; conditions: Mus musculus; outline: as §5
3LL cell line [27] = test: accumulation of compound in 3LL cells was measured with DFMO by HPLC at 10 uM dose; format: functional, Mus musculus; outline: as §2
3LL cell line [28] = test: spermidine levels in 3LL cells after the treatment of 250 uM of Compound; format: functional, cell-based; conditions: Mus musculus; outline: as §5
3LL cell line [29] = test: spermine levels in 3LL cells after the treatment of 250 uM of Compound; format: functional, cell-based; conditions: Mus musculus; outline: as §5
3LL cell line [30] = test: putrescine levels in 3LL cells after the treatment of 250 uM of Compound; format: functional, cell-based; conditions: Mus musculus; outline: as §5
U-251 [31] = test: Compound was tested for accumulation of (50 uM) boronated polyamines in human U251 glioblastoma cells incubated with 5 mM DFMO; format: functional; outline: as §1
[32] = Compound was tested for accumulation of (50 uM) boronated polyamines in murine B16 melanoma cells ncubated with 5 mM DFMO; format: functional; outline: as §1
[33] = Compound was tested for accumulation of (50 uM) boronated polyamines in rat C6 glioblastoma cells incubated with 5 mM DFMO; format: functional; outline: as §1

Row | Compound | IC50 (Nucleic Acid [20]) | Activity (3LL cell line [2]) | IC50 (3LL cell line [7]) | Level (nM (mg of protein)-1) (3LL cell line [8]) | IC50 (3LL cell line [12]) | IC50 (3LL cell line [13]) | Level (nM (mg of protein)-1) (3LL cell line [15]) | Activity (3LL cell line [16]) | Accumulation (CHO [19]) | Activity (3LL cell line [22]) | also measured
1 | CC1(C)COB(c2ccc(CN(CCCN)CCCCN)cc2)OC1.Cl |  | 2.6 nmol/mg protein | > 1000 µM | 8.92 | > 10 µM | > 1000 µM | 7.4 | 0.98 nM (mg of protein)-1 |  |  | Accumulation [1]: 0.92 nM (mg of protein)-1 and 0.45 nM (mg of protein)-1; Accumulation [3]: 2.92 nM (mg of protein)-1 and 2.5 nM (mg of protein)-1; IC50 (Nucleic Acid [4]): 102 µM; Accumulation (CHO-MG [5]): 3.84 nM (mg of protein)-1; Accumulation (CHO [6]): 5.05 nM (mg of protein)-1; Accumulation (U-251 [9]): 2.12 nM (mg of protein)-1 and 1.79 nM (mg of protein)-1; Activity (3LL cell line [10]): 1.83 nM (mg of protein)-1; Activity (3LL cell line [11]): 2.55 nM (mg of protein)-1; Activity (3LL cell line [14]): 3.35 nM (mg of protein)-1; Activity (3LL cell line [17]): 3.46 nM (mg of protein)-1
2 | Cl.NCCCCNCc1ccccc1 | 3110 µM | 0.34 nmol/mg protein | 604 µM | 0.89 | > 50 µM | 993 µM | 5.79 | 1.03 nM (mg of protein)-1 | 0.4 nM (mg of protein)-1 |  | Accumulation (CHO-MG [18]): 0.1 nM (mg of protein)-1
3 | Cl.NCCCCNCCCNCc1ccc(F)cc1 | 341 µM |  | 2.3 µM |  | 0.5 µM | 4.7 µM |  |  |  | 12.87 nM (mg of protein)-1 | Activity (3LL cell line [21]): 5.51 nM (mg of protein)-1; Activity (3LL cell line [23]): 12.19 nM (mg of protein)-1; Level (nM (mg of protein)-1) (3LL cell line [24]): 8.25; Accumulation (CHO [25]): 9.4 nM (mg of protein)-1
4 | NCCCCNCCCN [SPERMIDINE] | 98 µM |  |  |  |  |  |  |  |  |  | 
5 | Cl.NCCCCNCc1ccc(F)cc1 | > 3000 µM | 0.55 nmol/mg protein | 468 µM | 0.92 | > 10 µM | 568 µM | 11 | 1.31 nM (mg of protein)-1 | 0.9 nM (mg of protein)-1 |  | Accumulation (CHO-MG [18]): 0.45 nM (mg of protein)-1
6 | Cl.NCCCCNCCCNCc1ccc(B(O)O)cc1 | 37 µM |  | 400 µM | 0.14 | > 1 µM | 824 µM | 7.25 | 4.18 nM (mg of protein)-1 | 4.78 nM (mg of protein)-1 |  | Accumulation [1]: 4.75 nM (mg of protein)-1 and 9.26 nM (mg of protein)-1; Drug (3LL cell line [2]): 2.01 nM (mg of protein)-1; Activity [3]: 1.63 nM (mg of protein)-1; Accumulation (U-251 [9]): 1.65 nM (mg of protein)-1; Activity (3LL cell line [10]): 5.68 nM (mg of protein)-1; Activity (3LL cell line [17]): 2.7 nM (mg of protein)-1
7 | CC1(C)COB(c2cccc(CN(CCCN)CCCCN)c2)OC1.Cl |  |  |  |  |  |  |  |  |  |  | Accumulation (CHO-MG [5]): 3.71 nM (mg of protein)-1; Accumulation (CHO [6]): 5.65 nM (mg of protein)-1; Activity (3LL cell line [11]): 3.93 nM (mg of protein)-1; Activity (3LL cell line [14]): 4.52 nM (mg of protein)-1

Now from value to compound, other results behind:

Row | IC50 (Nucleic Acid [20]) | Compound | Activity (3LL cell line [2]) | IC50 (3LL cell line [7]) | Level (nM (mg of protein)-1) (3LL cell line [8]) | IC50 (3LL cell line [12]) | IC50 (3LL cell line [13]) | Level (nM (mg of protein)-1) (3LL cell line [15]) | Activity (3LL cell line [16]) | Accumulation (CHO [19]) | Activity (3LL cell line [22]) | also measured
8 | 107 µM | Cl.NCCCCNCCCNCc1ccccc1 |  | 9.3 µM |  | 11.9 µM | 31 µM |  |  | 17.58 nM (mg of protein)-1 | 9 nM (mg of protein)-1 | Level (nM (mg of protein)-1) (3LL cell line [26]): 7.23; Activity (3LL cell line [27]): 23.67 nM (mg of protein)-1
9 | > 11000 µM | NCCCCN [PUTRESCINE] |  |  |  |  |  |  |  |  |  | 
10 | 310 µM | Cl.NCCCCN(CCCN)Cc1ccccc1 | 4.92 nmol/mg protein | > 1000 µM |  | > 100 µM | > 1000 µM |  | 6.92 nM (mg of protein)-1 |  | 2.59 nM (mg of protein)-1 | Accumulation (CHO-MG [5]): 5.55 nM (mg of protein)-1; Accumulation (CHO [6]): 13.64 nM (mg of protein)-1; Level (nM (mg of protein)-1) (3LL cell line [28]): 4.15; Activity (3LL cell line [27]): 5.52 nM (mg of protein)-1; Activity (3LL cell line [11]): 5.46 nM (mg of protein)-1; Level (nM (mg of protein)-1) (3LL cell line [29]): 8.64; Activity (3LL cell line [14]): 6.11 nM (mg of protein)-1
11 | 1380 µM | Cl.NCCCCNCc1ccc(B(O)O)cc1 | 1.32 nmol/mg protein | > 1000 µM | 1.07 | > 50 µM | > 1000 µM | 7.52 | 8.44 nM (mg of protein)-1 | 5.76 nM (mg of protein)-1 | 0.52 nM (mg of protein)-1 | Accumulation (CHO-MG [18]): 0.51 nM (mg of protein)-1; Accumulation [1]: 5.77 nM (mg of protein)-1; Level (nM (mg of protein)-1) (3LL cell line [30]): 1.31; Activity [3]: 0.09 nM (mg of protein)-1; Accumulation (U-251 [31]): 0.22 nM (mg of protein)-1; Level (nM (mg of protein)-1) (3LL cell line [28]): 2.28; Activity (3LL cell line [27]): 3.37 nM (mg of protein)-1; Accumulation (U-251 [9]): 0.21 nM (mg of protein)-1; Activity (3LL cell line [10]): 6.73 nM (mg of protein)-1; Accumulation [32]: 20.41 nM (mg of protein)-1; Accumulation [33]: 0.41 nM (mg of protein)-1; Level (nM (mg of protein)-1) (3LL cell line [29]): 7.66; Activity (3LL cell line [17]): 1.29 nM (mg of protein)-1
